Results from different studies.
Protocols differ between the studies behind these lines.
Target: Mitogen-activated protein kinase kinase kinase 3 (MAP3K3, Homo sapiens, UniProt Q99759)
One construct used (Q99759 1-626): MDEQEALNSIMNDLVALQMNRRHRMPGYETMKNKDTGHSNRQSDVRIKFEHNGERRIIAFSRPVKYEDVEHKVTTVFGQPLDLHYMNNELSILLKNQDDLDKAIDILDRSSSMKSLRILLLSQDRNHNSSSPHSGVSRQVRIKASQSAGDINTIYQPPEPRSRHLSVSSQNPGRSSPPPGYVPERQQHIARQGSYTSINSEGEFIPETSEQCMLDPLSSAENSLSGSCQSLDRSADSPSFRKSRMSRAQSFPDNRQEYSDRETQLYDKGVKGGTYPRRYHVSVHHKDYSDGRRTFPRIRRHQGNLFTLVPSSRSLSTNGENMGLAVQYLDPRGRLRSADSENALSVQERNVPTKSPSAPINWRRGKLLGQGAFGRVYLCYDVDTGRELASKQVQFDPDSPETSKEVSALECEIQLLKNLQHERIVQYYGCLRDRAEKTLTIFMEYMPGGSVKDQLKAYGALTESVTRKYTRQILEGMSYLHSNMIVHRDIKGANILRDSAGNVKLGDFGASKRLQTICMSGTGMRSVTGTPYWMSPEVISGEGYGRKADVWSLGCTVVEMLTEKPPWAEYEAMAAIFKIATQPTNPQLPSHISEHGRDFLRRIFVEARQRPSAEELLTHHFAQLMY

SMILES	test	setting	remaining binding
F[C@@H]1CCN(c2nccc(-c3cnn4ncccc34)n2)C1	binding	1 µM	100%
Cc1cc(NC(=O)c2cccc(S(F)(F)(F)(F)F)c2)cc(-n2ccn3nc(-c4cccnc4)cc23)c1	cell-free assay, competition with immobilised ligand	1 µM	87.9%
CN(c1nccc(-c2cnn3ncccc23)n1)C1CC1	binding	1 µM	100%
O=C(c1ccc(Nc2ncc(Cl)c(-c3ccc(Cl)s3)n2)cc1)N1CCC(N2CCCC2)CC1	binding, competition with immobilised ligand	1 µM	6.3%
c1cncc(-c2cccc(Nc3nccc(NC4CCCCC4)n3)c2)c1	binding, competition with immobilised ligand	10 µM	41%
Nc1c(C(=O)NCc2ccc(C(=O)NCCCC3CCCCC3)cc2)cnn1-c1ccccc1	cell-free assay, competition with immobilised ligand	0.1 µM	100%
CN(C)c1ncc(F)c(-c2cnn3ncccc23)n1	binding	1 µM	90%
COc1ncc2cc3ccccc3nc2c1C#N	cell-free assay, competition with immobilised ligand	5 µM	95%
CCN1CCN(Cc2ccc(C(=O)Nc3ccc(C)c(Oc4ccc5c(c4)CC(=O)N5)c3)cc2C(F)(F)F)CC1	binding, competition with immobilised ligand	1 µM	100%
CN(C)c1nccc(-c2cnn3ncccc23)n1	binding	1 µM	100%
O=C(NCCCN1CCOCC1)c1ccc(Nc2nccc(-c3cc4ccccc4s3)n2)cc1	binding, competition with immobilised ligand	1 µM	65%
C[C@@H](c1ccc(-n2cnc3c(N)ncnc32)cc1)N1CCc2nn(C)c(Cc3ccccc3)c2C1=O	binding, competition with immobilised ligand	0.1 µM	79%
COc1ccnn2ncc(-c3ccnc(N(C)C)n3)c12	binding	1 µM	72%
O=C(Nc1cccnn1)N1CC(C/C=C/c2cncc(Oc3ccc(C(F)(F)F)cn3)n2)C1	cell-free assay, competition with immobilised ligand	1 µM	79%
Cc1cnc(Nc2ccc(C(=O)N3CCC(N4CCCC4)CC3)cc2)nc1-c1cc2ccccc2s1	binding, competition with immobilised ligand	1 µM	19%
O=C(Nc1c[nH]nc1C(=O)NC1CCNCC1)c1cc(F)cc(F)c1	binding, competition with immobilised ligand	1 µM	89%
COc1ccc2c(O[C@@H]3C[C@H]4C(=O)N[C@]5(C(=O)O)CC5/C=C\CCCCC[C@H](NC(=O)OC5CCCC5)C(=O)N4C3)cc(-c3csc(NC(=O)C(C)C)n3)nc2c1C (stereo partly shown)	cell-free assay, competition with immobilised ligand	1 µM	79%
COc1cnc(Nc2cccc(S(N)(=O)=O)c2)nc1N1CCN(c2ccccc2)C(=O)C1	binding, competition with immobilised ligand	1 µM	84%
N[C@H]1CCN(c2nccc(-c3cnn4ncccc34)n2)C1	binding	1 µM	100%
O=C(N1CCS(=O)(=O)CC1)N1C[C@H](c2ccc(OC(F)(F)F)cc2)C[C@H](c2nc(C3CC3)no2)C1	cell-free assay, competition with immobilised ligand	1 µM	100%
C[C@H]1CCN(c2nccc(-c3cnn4ncccc34)n2)C1	binding	1 µM	59%
CC(=O)Nc1c(C(C)=O)c(=O)n(C)c2nc(-c3ccc(Cl)cc3Cl)c(-c3ccc(Cl)cc3)cc12	cell-free assay, competition with immobilised ligand	1 µM	100%
